Source: ChEMBL document CHEMBL4699647, “Targeting the Allosteric Pathway That Interconnects the Core-Functional Scaffold and the Distal Phosphorylation Sites for Specific Dephosphorylation of Bcl-2” (J Med Chem, 2020)
The source made the active and inactive calls. The rule behind the calls is not given here.

How the values were obtained:
OCI-AML-3 = experiment: Induction of apoptosis in human OCI-AML-3 cells measured after 48 hrs by FITC-Annexin V/PS staining based; format: functional, cell-based; conditions: OCI-AML-3, 48 h
Bcl-2-like protein 1 [1] = target: T1, Bcl-2-like protein 1 (Homo sapiens, UniProt Q07817); experiment: Inhibition of FAM-Bim peptide binding to Bcl-xl (unknown origin) measured after 30 mins by fluorescence polarization assay
[2] = Inhibition of FAM-Bim peptide binding to human full-length N-terminal His6-tagged Bcl2 R106A/R109A mutant expressed in Escherichia coli S12 extract measured after 30 mins by fluorescence polarization assay
HL-60 = experiment: Induction of apoptosis in human HL-60 cells measured after 48 hrs by FITC-Annexin V/PS staining based; format: functional, cell-based; conditions: HL-60, 48 h
[3] = target: T2, Apoptosis regulator Bcl-2 (Homo sapiens, UniProt P10415); experiment: Induction of BCl-2 dephosphorylation in human OCI-AML-3 cells at 5 to 10 uM measured after 24 hrs by coimmunoprecipitation method; format: cell-based; conditions: dose microM 5-10, time 24.0 hrs
How it was run: (§1)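 Cells treated for 24 h, then lysed in 1% CHAPS buffer. 500 μg total protein precleared with protein A-Sepharose, incubated overnight with 5 μg specific antibody, captured on protein A-Sepharose or G-agarose, then immunoblotted. Bax/Bcl-2 complex, pBcl-2 (Ser70) and total Bcl-2 read out; n = 3 independent samples.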

[4] = target: T2, Apoptosis regulator Bcl-2; experiment: Induction of BCl-2 dephosphorylation in human OCI-AML-3 cells assessed as increase in Bax expression at 5 to 10 uM measured after 24 hrs by coimmunoprecipitation method; format: cell-based; conditions: dose microM 5-10, time 24.0 hrs; how it was run: as §1
KG-1 = experiment: Induction of apoptosis in human KG-1 cells measured after 48 hrs by FITC-Annexin V/PS staining based; format: functional, cell-based; conditions: KG-1, 48 h
[5] = target: Induced myeloid leukemia cell differentiation protein Mcl-1 (Homo sapiens, UniProt Q07820); experiment: Inhibition of FAM-Bim peptide binding to MCl1 (unknown origin) measured after 30 mins by fluorescence polarization assay
[6] = target: T2, Apoptosis regulator Bcl-2; experiment: Induction of BCl-2 dephosphorylation in human HL-60 cells assessed as increase in Bax expression at 5 to 10 uM measured after 24 hrs by coimmunoprecipitation method; format: cell-based; conditions: dose microM 5-10, time 24.0 hrs; how it was run: as §1
[7] = target: T2, Apoptosis regulator Bcl-2; experiment: Inhibition of FAM-Bim peptide binding to human full-length N-terminal His6-tagged Bcl2 (2 to 206 residues) expressed in Escherichia coli S12 extract measured after 30 mins by fluorescence polarization assay
MCF7 = experiment: Induction of apoptosis in human MCF7 cells measured after 48 hrs by FITC-Annexin V/PS staining based; format: functional, cell-based; conditions: MCF7, 48 h
[8] = target: T2, Apoptosis regulator Bcl-2; experiment: Induction of BCl-2 dephosphorylation in human HL-60 cells at 5 to 10 uM measured after 24 hrs by coimmunoprecipitation method; format: cell-based; conditions: dose microM 5-10, time 24.0 hrs; how it was run: as §1
[9] = target: T2, Apoptosis regulator Bcl-2; experiment: Induction of BCl-2 dephosphorylation in human HL-60 cells assessed as increase in Bax expression at 5 to 15 uM measured after 24 hrs by coimmunoprecipitation method; format: cell-based; conditions: filed as modulator, dose microM 5-15, time 24.0 hrs; how it was run: as §1
Bcl-2-like protein 1 [10] = target: T1, Bcl-2-like protein 1; experiment: Effect on Bcl-xl phosphorylation in human HL-60 cells at 1 to 30 uM by Western blot analysis; conditions: dose microM 1-30
[11] = target: T2, Apoptosis regulator Bcl-2; experiment: Induction of BCl-2 dephosphorylation in human HL-60 cells at 5 to 15 uM measured after 24 hrs by coimmunoprecipitation method; format: cell-based; conditions: filed as modulator, dose microM 5-15, time 24.0 hrs; how it was run: as §1
[12] = Binding affinity to human full-length N-terminal His6-tagged Bcl2 R106A/R109A mutant expressed in Escherichia coli S12 extract by isothermal titration calorimetry
[13] = Binding affinity to human full-length N-terminal His6-tagged prephosphorylated Bcl2 R106A/R109A mutant expressed in Escherichia coli S12 extract by isothermal titration calorimetry
[14] = Resistance ratio of EC50 for induction of apoptosis in human OCI-AML-3 cells to EC50 for Induction of apoptosis in human MCF7 cells; format: functional
[15] = Resistance ratio of EC50 for induction of apoptosis in human HL-60 cells to EC50 for Induction of apoptosis in human KG-1 cells; format: functional
[16] = Resistance ratio of EC50 for induction of apoptosis in human OCI-AML-3 cells to EC50 for Induction of apoptosis in human KG-1 cells; format: functional
[17] = Resistance ratio of EC50 for induction of apoptosis in human HL-60 cells to EC50 for Induction of apoptosis in human MCF7 cells; format: functional
[18] = target: T2, Apoptosis regulator Bcl-2; experiment: Effect on Bcl2 phosphorylation in human HL-60 cells by Western blot analysis
[19] = target: T2, Apoptosis regulator Bcl-2; experiment: Induction of BCl-2 dephosphorylation in human OCI-AML-3 cells at 1 to 5 uM measured after 24 hrs by coimmunoprecipitation method; format: cell-based; conditions: dose microM 1-5, time 24.0 hrs; how it was run: as §1
[20] = target: T2, Apoptosis regulator Bcl-2; experiment: Induction of BCl-2 dephosphorylation in human HL-60 cells at 1 to 5 uM measured after 24 hrs by coimmunoprecipitation method; format: cell-based; conditions: dose microM 1-5, time 24.0 hrs; how it was run: as §1
[21] = target: T2, Apoptosis regulator Bcl-2; experiment: Induction of BCl-2 dephosphorylation in human HL-60 cells assessed as increase in Bax expression at 1 to 5 uM measured after 24 hrs by coimmunoprecipitation method; format: cell-based; conditions: dose microM 1-5, time 24.0 hrs; how it was run: as §1
[22] = target: T2, Apoptosis regulator Bcl-2; experiment: Induction of BCl-2 dephosphorylation in human OCI-AML-3 cells assessed as increase in Bax expression at 1 to 5 uM measured after 24 hrs by coimmunoprecipitation method; format: cell-based; conditions: dose microM 1-5, time 24.0 hrs; how it was run: as §1
[23] = Binding affinity to human full-length N-terminal His6-tagged prephosphorylated Bcl2 R106A/R109A mutant expressed in Escherichia coli S12 extract after 30 mins using FAM-labelled compound by fluorescence polarization assay
[24] = Binding affinity to human full-length N-terminal His6-tagged Bcl2 R106A/R109A mutant expressed in Escherichia coli S12 extract after 30 mins using FAM-labelled compound by fluorescence polarization assay
[25] = target: T2, Apoptosis regulator Bcl-2; experiment: Binding affinity to human full-length N-terminal His6-tagged prephosphorylated Bcl2 (2 to 206 residues) expressed in Escherichia coli S12 extract after 30 mins using FAM-labelled compound by fluorescence polarization assay
[26] = target: T2, Apoptosis regulator Bcl-2; experiment: Binding affinity to human full-length N-terminal His6-tagged Bcl2 (2 to 206 residues) expressed in Escherichia coli S12 extract after 30 mins using FAM-labelled compound by fluorescence polarization assay

T2 sequence (P10415 whole entry): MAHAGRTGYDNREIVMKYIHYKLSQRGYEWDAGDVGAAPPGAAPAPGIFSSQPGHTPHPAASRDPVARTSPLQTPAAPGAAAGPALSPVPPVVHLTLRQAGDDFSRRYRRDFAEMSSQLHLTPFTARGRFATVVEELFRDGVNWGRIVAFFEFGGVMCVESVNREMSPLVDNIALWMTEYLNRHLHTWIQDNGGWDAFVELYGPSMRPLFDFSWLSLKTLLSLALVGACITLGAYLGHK
Induced myeloid leukemia cell differentiation protein Mcl-1, sequence (Q07820 whole entry): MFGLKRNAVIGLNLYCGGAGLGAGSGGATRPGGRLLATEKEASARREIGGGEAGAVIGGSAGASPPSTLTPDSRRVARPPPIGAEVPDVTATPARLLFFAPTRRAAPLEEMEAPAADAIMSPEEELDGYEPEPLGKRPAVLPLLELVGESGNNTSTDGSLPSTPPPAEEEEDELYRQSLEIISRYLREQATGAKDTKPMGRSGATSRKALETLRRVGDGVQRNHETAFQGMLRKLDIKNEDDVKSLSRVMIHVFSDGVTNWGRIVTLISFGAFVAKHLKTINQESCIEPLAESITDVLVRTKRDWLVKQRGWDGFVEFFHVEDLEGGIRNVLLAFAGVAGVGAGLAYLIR
T1 sequence (Q07817 whole entry): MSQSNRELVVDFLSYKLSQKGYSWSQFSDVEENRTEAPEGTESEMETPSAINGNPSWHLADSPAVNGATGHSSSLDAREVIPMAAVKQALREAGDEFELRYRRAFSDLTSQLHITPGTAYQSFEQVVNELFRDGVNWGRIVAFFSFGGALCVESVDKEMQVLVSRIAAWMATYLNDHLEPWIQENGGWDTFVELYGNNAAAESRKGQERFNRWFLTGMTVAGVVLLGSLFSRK

| Structure (SMILES) | EC50 (OCI-AML-3) [nM] | Ki (Bcl-2-like protein 1 [1]) [nM] | EC50 (HL-60) [nM] | EC50 (KG-1) [nM] | Ki [5] [nM] | Ki [7] [nM] | EC50 (MCF7) [nM] | Ki [2] [nM] | also measured |
| --- | --- | --- | --- | --- | --- | --- | --- | --- | --- |
| N#CC1=C(NCCC(=O)NCc2ccc(C(=O)O)cc2)c2ccc(Sc3ccc(Br)cc3)c3cccc(c23)C1=O | 4000 | 810 | 3800 | 4900 | 320 | 160 | 5500 | 1650 | Activity [9]: Active; Activity ([3]; filed as modulator): Active; Activity ([4]; filed as modulator): Active; Activity (Bcl-2-like protein 1 [10]): inactive; Activity [11]: Active |
| CC1(C)CCC(c2ccc(Cl)cc2)=C(CN2CCN(c3ccc(C(=O)NS(=O)(=O)c4ccc(N[C@H](CCN5CCOCC5)CSc5ccccc5)c(S(=O)(=O)C(F)(F)F)c4)cc3)CC2)C1 [NAVITOCLAX] | – | – | – | – | – | – | – | – | Kd [12]: 27.8 nM; Kd [13]: 30.6 nM |
| CC1(C)CCC(CN2CCN(c3ccc(C(=O)NS(=O)(=O)c4ccc(NCC5CCOCC5)c([N+](=O)[O-])c4)c(Oc4cnc5[nH]ccc5c4)c3)CC2)=C(c2ccc(Cl)cc2)C1 [VENETOCLAX] | 6800 | – | 8100 | 850 | – | – | 1350 | – | Activity [19]: inactive; Kd [12]: 4.5 nM; Activity [20]: inactive; Kd [13]: 5.5 nM; Activity [21]: inactive; Activity [22]: inactive |
| N#CC1=C(NCCC(=O)NCc2cccc(C(=O)O)c2)c2ccc(Sc3ccc(Br)cc3)c3cccc(c23)C1=O | – | – | – | – | – | 1020 | – | 1670 | – |
| CN(C)c1ccc(CNC(=O)CCNC2=C(C#N)C(=O)c3cccc4c(Sc5ccc(Br)cc5)ccc2c34)cc1 | – | – | – | – | – | 4320 | – | 840 | – |
| CC[C@H](C)[C@H](NC(=O)[C@H](CCCNC(=N)N)NC(=O)[C@H](CCCNC(=N)N)NC(=O)[C@H](CC(C)C)NC(=O)[C@H](CS)NC(=O)[C@H](CCC(=O)O)NC(=O)[C@H](CO)NC(=O)[C@H](CC(C)C)NC(=O)[C@H](CCCCN)NC(=O)[C@H](CCCCN)NC(=O)[C@@H](NC(=O)[C@H](CO)NC(=O)[C@H](C)NC(=O)[C@H](CC(=O)O)NC(=O)[C@H](CCC(N)=O)NC(=O)[C@@H]1CCCN1C(=O)[C@@H]1CCCN1C(=O)[C@@H](N)CCC(N)=O)[C@@H](C)O)C(=O)NCC(=O)N[C@@H](CC(=O)O)C(=O)N[C@@H](CCC(=O)O)C(=O)N[C@@H](CC(C)C)C(=O)N[C@@H](CC(=O)O)C(=O)N[C@@H](CO)C(=O)N[C@@H](CC(N)=O)C(=O)N[C@@H](CCSC)C(=O)N[C@@H](CCC(=O)O)C(=O)N[C@@H](CC(C)C)C(=O)N[C@@H](CCC(N)=O)C(=O)N[C@@H](CCCNC(=N)N)C(=O)N[C@@H](CCSC)C(=O)N[C@H](C(=O)N[C@@H](C)C(=O)N[C@@H](CC(=O)O)C(=O)N[C@H](C(=O)N[C@@H](CC(=O)O)C(=O)O)C(C)C)[C@@H](C)CC | – | – | – | – | – | – | – | – | Kd [23]: 16.2 nM; Kd [24]: 15.5 nM; Kd [25]: 2.1 nM; Kd [26]: 19.6 nM |
| N#CC1=C(NCCC(=O)NCc2ccccc2C(=O)O)c2ccc(Sc3ccc(Br)cc3)c3cccc(c23)C1=O | – | – | – | – | – | 1350 | – | 1750 | – |

The next lines start with results.

| EC50 (OCI-AML-3) [nM] | Ki (Bcl-2-like protein 1 [1]) [nM] | EC50 (HL-60) [nM] | EC50 (KG-1) [nM] | Ki [5] [nM] | Ki [7] [nM] | EC50 (MCF7) [nM] | Structure (SMILES) | Ki [2] [nM] | also measured |
| --- | --- | --- | --- | --- | --- | --- | --- | --- | --- |
| 22300 | 1110 | 21700 | 16800 | 560 | 1050 | 18500 | N#CC1=C(NCCC(=O)NCc2ccccc2)c2ccc(Sc3ccc(Br)cc3)c3cccc(c23)C1=O | 1880 | Activity [3]: inactive; Activity [4]: inactive; Activity [6]: inactive; Activity [8]: inactive |
| – | – | – | – | – | 1270 | – | N#CC1=C(NCCC(=O)O)c2ccc(Sc3ccc(Br)cc3)c3cccc(c23)C1=O | 1440 | – |
| 15400 | 550 | 16900 | 2700 | 350 | 210 | 3100 | CCCCNC1=C(C#N)C(=O)c2cccc3c(Sc4ccc(Br)cc4)ccc1c23 | 150 | Ratio EC50 [14]: 5; Ratio EC50 [15]: 5; Activity [3]: inactive; Activity [4]: inactive; Ratio EC50 [16]: 5; Activity [6]: inactive; Ratio EC50 [17]: 5; Activity [18]: inactive; Activity [8]: inactive |
| – | – | – | – | – | 810 | – | N#CC1=C(NCCC(=O)NCCOCCO)c2ccc(Sc3ccc(Br)cc3)c3cccc(c23)C1=O | 770 | – |
| – | – | – | – | – | 780 | – | N#CC1=C(NCc2ccc(C(=O)O)cc2)c2ccc(Sc3ccc(Br)cc3)c3cccc(c23)C1=O | 940 | – |
| – | 750 | – | – | 490 | 850 | – | N#CC1=C(C#N)c2ccc(Sc3ccc(Br)cc3)c3cccc(c23)C1=O | 1670 | – |
